# “And” between values parts separate entries of the source, which are not always exact repeats. Equal entries are not always repeated.
# Test system: Fibroblast
# Assay: Multiplex assay against human fibroblast
# Format: toxicity, cell-based
# How it was run: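 Imaging took place on a CQ1 microscope at 37°C and 5% CO2 once compound had been added to live cells stained at seeding with Hoechst33342, BioTracker Green Microtubule Cytoskeleton Dye, MitoTracker Red and Annexin V Alexa Fluor 680. CellPathfinder machine-learning gating classed cells as Hoechst high-intensity objects or normal cells, classed normal cells as having healthy, pyknosed or fragmented nuclei, and classed pyknosed cells as mitotic or apoptotic. Tubulin, mitochondrial-mass and membrane-permeability phenotypes are per cents of the healthy-nucleus cells.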
# [1] = 12 h, 1 µM, compound concentration 1 uM
# [2] = 12 h, 10 µM, compound concentration 10 uM
# [3] = 24 h, 1 µM, compound concentration 1 uM
# [4] = 24 h, 10 µM, compound concentration 10 uM
# [5] = 48 h, 1 µM, compound concentration 1 uM
# [6] = 48 h, 10 µM, compound concentration 10 uM
compound,measurement,setting,value
O=C(Nc1ccccc1Br)N[C@@H]1CCN(c2ccc(C(F)(F)F)cn2)C1 [SB-705498],Population Apoptotic (%),[1],20% and 15.79%
same,Population Healthy Nuclei (%),[1],43.71% and 74.07%
same,Population Hoechst High Intensity Objects (%),[1],0%
same,Population Membrane Permeable-Phenotype (%),[1],3.03% and 0%
same,Population Mitochondria Different-Phenotype (%),[1],12.12% and 8.57%
same,Population Mitotic Cells (%),[1],80% and 84.21%
same,Population Normal (%),[1],100%
same,Population Pyknosed Nuclei (%),[1],29.8% and 20.11%
same,Population Tubulin-Different-Phenotype (%),[1],33.33% and 14.29%
same,Total Cell Count,[1],151 and 189
same,Population Apoptotic (%),[2],10.94% and 22.22%
same,Population Fragmented Nuclei (%),[2],10.95% and 8.47%
same,Population Healthy Nuclei (%),[2],57.21% and 76.27%
same,Population Hoechst High Intensity Objects (%),[2],0%
same,Population Membrane Permeable-Phenotype (%),[2],3.48% and 7.41%
same,Population Mitochondria Different-Phenotype (%),[2],15.65% and 15.56%
same,Population Mitotic Cells (%),[2],89.06% and 77.78%
same,Population Normal (%),[2],100%
same,Population Pyknosed Nuclei (%),[2],31.84% and 15.25%
same,Population Tubulin-Different-Phenotype (%),[2],15.65% and 42.22%
same,Total Cell Count,[2],201 and 177
same,Population Apoptotic (%),[3],15.62% and 20%
same,Population Healthy Nuclei (%),[3],57.14% and 83%
same,Population Hoechst High Intensity Objects (%),[3],0%
same,Population Membrane Permeable-Phenotype (%),[3],3.12% and 1.81%
same,Population Mitochondria Different-Phenotype (%),[3],11.46% and 8.43%
same,Population Mitotic Cells (%),[3],84.38% and 80%
same,Population Normal (%),[3],100%
same,Population Pyknosed Nuclei (%),[3],19.05% and 12.5%
same,Population Tubulin-Different-Phenotype (%),[3],30.21% and 13.86%
same,Total Cell Count,[3],168 and 200
same,Population Apoptotic (%),[4],18.03% and 12%
same,Population Fragmented Nuclei (%),[4],9.01% and 6.59%
same,Population Healthy Nuclei (%),[4],64.81% and 78.44%
same,Population Hoechst High Intensity Objects (%),[4],0%
same,Population Membrane Permeable-Phenotype (%),[4],5.3% and 5.34%
same,Population Mitochondria Different-Phenotype (%),[4],9.93% and 20.61%
same,Population Mitotic Cells (%),[4],81.97% and 88%
same,Population Normal (%),[4],100%
same,Population Pyknosed Nuclei (%),[4],26.18% and 14.97%
same,Population Tubulin-Different-Phenotype (%),[4],29.8% and 41.98%
same,Total Cell Count,[4],233 and 167
same,Population Apoptotic (%),[5],25% and 18.18%
same,Population Fragmented Nuclei (%),[5],16.97% and 7.55%
same,Population Healthy Nuclei (%),[5],73.33% and 87.26%
same,Population Hoechst High Intensity Objects (%),[5],0%
same,Population Membrane Permeable-Phenotype (%),[5],3.31% and 0.54%
same,Population Mitochondria Different-Phenotype (%),[5],12.4% and 3.24%
same,Population Mitotic Cells (%),[5],75% and 81.82%
same,Population Normal (%),[5],100%
same,Population Pyknosed Nuclei (%),[5],9.7% and 5.19%
same,Population Tubulin-Different-Phenotype (%),[5],12.4% and 13.51%
same,Total Cell Count,[5],165 and 212
same,Population Apoptotic (%),[6],31.25% and 21.43%
same,Population Fragmented Nuclei (%),[6],9.02% and 8.28%
same,Population Healthy Nuclei (%),[6],84.43% and 83.43%
same,Population Hoechst High Intensity Objects (%),[6],0%
same,Population Membrane Permeable-Phenotype (%),[6],1.46% and 9.93%
same,Population Mitochondria Different-Phenotype (%),[6],12.62% and 5.67%
same,Population Mitotic Cells (%),[6],68.75% and 78.57%
same,Population Normal (%),[6],100%
same,Population Pyknosed Nuclei (%),[6],6.56% and 8.28%
same,Population Tubulin-Different-Phenotype (%),[6],17.48% and 42.55%
same,Total Cell Count,[6],244 and 169
CCCC(CCC)C(=O)O [VALPROIC ACID],Population Apoptotic (%),[1],42% and 57%
same,Population Fragmented Nuclei (%),[1],13% and 20%
same,Population Healthy Nuclei (%),[1],65% and 47%
same,Population Hoechst High Intensity Objects (%),[1],3% and 8%
same,Population Membrane Permeable-Phenotype (%),[1],2% and 10%
same,Population Mitotic Cells (%),[1],57% and 42%
same,Population Normal (%),[1],96% and 91%
same,Population Pyknosed Nuclei (%),[1],21% and 31%
same,Population Tubulin-Different-Phenotype (%),[1],27% and 49%
same,Population Apoptotic (%),[2],30% and 43%
same,Population Fragmented Nuclei (%),[2],29% and 16%
same,Population Healthy Nuclei (%),[2],60% and 53%
same,Population Hoechst High Intensity Objects (%),[2],4% and 2%
same,Population Membrane Permeable-Phenotype (%),[2],1% and 4%
same,Population Mitochondria Different-Phenotype (%),[2],3% and 8%
same,Population Mitotic Cells (%),[2],70% and 56%
same,Population Normal (%),[2],95% and 97%
same,Population Tubulin-Different-Phenotype (%),[2],16% and 41%
same,Population Apoptotic (%),[3],42% and 48%
same,Population Fragmented Nuclei (%),[3],11% and 22%
same,Population Healthy Nuclei (%),[3],69% and 53%
same,Population Hoechst High Intensity Objects (%),[3],5% and 7%
same,Population Membrane Permeable-Phenotype (%),[3],1% and 3%
same,Population Mitochondria Different-Phenotype (%),[3],2% and 7%
same,Population Mitotic Cells (%),[3],57% and 51%
same,Population Normal (%),[3],95% and 92%
same,Population Pyknosed Nuclei (%),[3],19% and 24%
same,Population Tubulin-Different-Phenotype (%),[3],22% and 54%
same,Population Apoptotic (%),[4],50% and 38%
same,Population Fragmented Nuclei (%),[4],27% and 30%
same,Population Healthy Nuclei (%),[4],66% and 46%
same,Population Hoechst High Intensity Objects (%),[4],6% and 3%
same,Population Membrane Permeable-Phenotype (%),[4],0% and 5%
same,Population Mitochondria Different-Phenotype (%),[4],1% and 4%
same,Population Mitotic Cells (%),[4],50% and 61%
same,Population Normal (%),[4],93% and 96%
same,Population Tubulin-Different-Phenotype (%),[4],21% and 41%
same,Population Apoptotic (%),[5],55% and 48%
same,Population Fragmented Nuclei (%),[5],18% and 36%
same,Population Healthy Nuclei (%),[5],66% and 44%
same,Population Hoechst High Intensity Objects (%),[5],7%
same,Population Membrane Permeable-Phenotype (%),[5],0% and 4%
same,Population Mitochondria Different-Phenotype (%),[5],1% and 7%
same,Population Mitotic Cells (%),[5],44% and 51%
same,Population Normal (%),[5],92%
same,Population Pyknosed Nuclei (%),[5],14% and 19%
same,Population Tubulin-Different-Phenotype (%),[5],19% and 55%
same,Population Apoptotic (%),[6],60%
same,Population Fragmented Nuclei (%),[6],30% and 33%
same,Population Healthy Nuclei (%),[6],60% and 51%
same,Population Hoechst High Intensity Objects (%),[6],1% and 5%
same,Population Membrane Permeable-Phenotype (%),[6],0% and 6%
same,Population Mitochondria Different-Phenotype (%),[6],1% and 5%
same,Population Mitotic Cells (%),[6],40% and 39%
same,Population Normal (%),[6],98% and 94%
same,Population Pyknosed Nuclei (%),[6],8% and 15%
same,Population Tubulin-Different-Phenotype (%),[6],18% and 46%
